SMILES strings stand for the structures. ≈ marks a conversion by molar mass, not a printed value. Calls of active or inactive are those of the source. A value given as a limit tells only on which side of the number the result lay.

This note sets out measurements from ChEMBL document CHEMBL3739273, “Synthesis, biological activity evaluation and molecular docking studies of novel coumarin substituted thiazolyl-3-aryl-pyrazole-4-carbaldehydes” (Bioorg Med Chem Lett, 2015).

Experiment [1] in a line: Anticancer activity against human DU145 cells assessed as cell viability after 48 hrs by MTT assay. It is filed as functional, cell-based. The note with it: DU-145, 48 h. The procedure, abridged:
(§1)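 MTT cytotoxicity assay in human DU-145 prostate, MCF-7 breast and HeLa cervical cancer cell lines. Doxorubicin was the reference drug.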

In another experiment the test system is MCF7. Briefly: Anticancer activity against human MCF7 cells assessed as cell viability after 48 hrs by MTT assay. In kind it is functional, cell-based. Particulars: MCF7, 48 h. The method in brief: as §1
For orientation: Tetrazolium dyes change colour on reduction, which living cells bring about.

The next experiment deals with HeLa. The experiment is described as follows: Anticancer activity against human HeLa cells assessed as cell viability after 48 hrs by MTT assay. In kind it is functional, cell-based. The procedure, abridged:
as §1

The subject of experiment [2] is Staphylococcus aureus. The experiment is described as follows: Antibacterial activity against methicillin-resistant Staphylococcus aureus NCTC 13616 assessed as growth inhibition at 100 ug/ml after 24 hrs by agar well diffusion method. It is filed as functional, organism-based. The method in brief: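 Agar well diffusion assay with compounds applied to wells at several concentrations, including the 100 level reported here. The zone of inhibition was measured in mm. Gentamycin sulfate was the standard drug.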

Experiment [3] relates to Escherichia coli. The experiment is described as follows: Antibacterial activity against Escherichia coli ATCC 8739 after 24 hrs by microtiter plate method. In kind it is functional. Particulars: ATCC 8739, 24 h. The method in brief:
(§2)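 Test concentrations reported in µg/mL. Gentamycin sulfate and ampicillin were the reference drugs.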

Experiment [4] relates to Klebsiella pneumoniae. Briefly: Antibacterial activity against Klebsiella pneumoniae ATCC 43816 after 24 hrs by microtiter plate method. In kind it is functional. The note with it: ATCC 43816, 24 h. The method in brief:
as §2

Experiment [5] relates to Proteus vulgaris. The experiment is described as follows: Antibacterial activity against Proteus vulgaris ATCC 13315 after 24 hrs by microtiter plate method. In kind it is functional. The note with it: ATCC 13315, 24 h. The procedure, abridged:
as §2

Experiment [6] concerns Staphylococcus aureus. Briefly: Antibacterial activity against methicillin-resistant Staphylococcus aureus NCTC 13616 after 24 hrs by microtiter plate method. It is filed as functional. Particulars: NCTC 13616, 24 h.
Experiment [7] concerns Bacillus spizizenii. The experiment is described as follows: Antibacterial activity against Bacillus subtilis ATCC 6633 after 24 hrs by microtiter plate method. In kind it is functional. The note with it: ATCC 6633, 24 h. The method in brief:
as §2

Experiment [8] concerns Bacillus cereus. The experiment is described as follows: Antibacterial activity against Bacillus cereus ATCC 14579 after 24 hrs by microtiter plate method. It is filed as functional. The note with it: ATCC 14579, 24 h. The method in brief:
as §2

The subject of experiment [9] is Escherichia coli. Briefly: Bactericidal activity against Escherichia coli ATCC 8739 after 24 hrs. It is filed as functional. Particulars: ATCC 8739, 24 h, read-out: MBC99.9. The method in brief: (§3)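 MBC determined by a standard MBC protocol alongside the MIC, with values in µg/mL. Gentamycin sulfate and ampicillin were the references.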
The test system of experiment [10] is Klebsiella pneumoniae. The experiment is described as follows: Bactericidal activity against Klebsiella pneumoniae ATCC 43816 after 24 hrs. It is filed as functional. The note with it: ATCC 43816, 24 h, read-out: MBC99.9. The procedure, abridged:
as §3

For experiment [11], the system named is Proteus vulgaris. The experiment is described as follows: Bactericidal activity against Proteus vulgaris ATCC 13315 after 24 hrs. Particulars: ATCC 13315, 24 h, read-out: MBC99.9. In kind it is functional. The procedure, abridged:
as §3

Experiment [12] concerns Staphylococcus aureus. The experiment is described as follows: Bactericidal activity against methicillin-resistant Staphylococcus aureus NCTC 13616 after 24 hrs. It is filed as functional. Particulars: NCTC 13616, 24 h, read-out: MBC99.9. The method in brief: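 MBC determined by a standard MBC protocol run alongside the MIC determination. Gentamycin sulfate and ampicillin served as reference drugs.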

Experiment [13] concerns Bacillus spizizenii. The experiment is described as follows: Bactericidal activity against Bacillus subtilis ATCC 6633 after 24 hrs. It is filed as functional. Particulars: ATCC 6633, 24 h, read-out: MBC99.9. The procedure, abridged: as §3
The test system of experiment [14] is Bacillus cereus. Briefly: Bactericidal activity against Bacillus cereus ATCC 14579 after 24 hrs. It is filed as functional. Particulars: ATCC 14579, 24 h, read-out: MBC99.9. The procedure, abridged: as §3
A further experiment deals with T1, Cytochrome P450 2A6 (Homo sapiens, UniProt P11509).
T1 sequence (P11509 whole entry): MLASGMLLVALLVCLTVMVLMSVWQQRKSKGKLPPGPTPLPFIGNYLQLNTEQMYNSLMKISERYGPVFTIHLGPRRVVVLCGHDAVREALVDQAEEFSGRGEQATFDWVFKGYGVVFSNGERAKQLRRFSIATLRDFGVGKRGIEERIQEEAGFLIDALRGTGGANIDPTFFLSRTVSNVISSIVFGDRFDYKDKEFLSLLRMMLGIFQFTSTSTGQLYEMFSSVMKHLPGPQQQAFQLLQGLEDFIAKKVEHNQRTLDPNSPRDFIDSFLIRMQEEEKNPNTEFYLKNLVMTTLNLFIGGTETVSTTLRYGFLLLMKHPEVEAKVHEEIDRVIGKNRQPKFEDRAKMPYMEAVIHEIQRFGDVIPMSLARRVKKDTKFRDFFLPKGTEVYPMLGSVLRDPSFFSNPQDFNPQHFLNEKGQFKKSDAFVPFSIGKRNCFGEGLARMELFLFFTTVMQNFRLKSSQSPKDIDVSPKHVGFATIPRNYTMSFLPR
The experiment is described as follows: Inhibition of human microsomal CYP2A6. It is filed as ADME.

As for `O=Cc1cn(-c2nc(-c3cc4cc(Cl)ccc4oc3=O)cs2)nc1-c1ccccc1`, the results for the IC50 (in experiment [1]; in the experiment with MCF7; in the experiment with HeLa) were over 100 µM, over 100 µM and 12.8 µM, respectively. In the experiment with Staphylococcus aureus [2], the “growth inhibition (GI)” value is “inactive”. Moreover, the MIC against Escherichia coli [3] came to 135 µg/mL (≈ 310 µM); in the experiment on Klebsiella pneumoniae [4], 129 µg/mL (≈ 297 µM); in the experiment with Proteus vulgaris [5], 130 µg/mL (≈ 300 µM); in the experiment on Staphylococcus aureus [6], 150 µg/mL (≈ 346 µM); in the experiment with Bacillus spizizenii [7] it was 130 µg/mL (≈ 298 µM); in the experiment with Bacillus cereus [8], 139 µg/mL (≈ 319 µM). Moreover, the MBC in the experiment with Escherichia coli [9] is 265 µg/mL (≈ 611 µM); in the experiment with Klebsiella pneumoniae [10], 190 µg/mL (≈ 438 µM); in the experiment with Proteus vulgaris [11] it was 260 µg/mL (≈ 599 µM); in the experiment on Staphylococcus aureus [12], 300 µg/mL (≈ 691 µM); in the experiment on Bacillus spizizenii [13], 190 µg/mL (≈ 438 µM); in the experiment with Bacillus cereus [14], 275 µg/mL (≈ 634 µM). Further, the affinity on Cytochrome P450 2A6 corresponds to a Ki of 0.00258 µM.

As for `Cc1ccc(-c2nn(-c3nc(-c4cc5ccccc5oc4=O)cs3)cc2C=O)cc1`, the half-inhibitory concentration (IC50) was found to be 50.2 µM in [1], 69.5 µM in the experiment on MCF7 and 37.4 µM in the experiment on HeLa. Further, the “growth inhibition (GI)” value with Staphylococcus aureus [2] was “inactive”. Besides, the MIC is 132 µg/mL (≈ 320 µM) in the experiment with Escherichia coli [3]; 150 µg/mL (≈ 363 µM) in the experiment on Klebsiella pneumoniae [4]; 150 µg/mL (≈ 363 µM) with Proteus vulgaris [5]; 150 µg/mL (≈ 363 µM) against Staphylococcus aureus [6]; 150 µg/mL (≈ 363 µM) against Bacillus spizizenii [7]; 135 µg/mL (≈ 327 µM) against Bacillus cereus [8]. Also, the MBC in the experiment on Escherichia coli [9] worked out at 260 µg/mL (≈ 629 µM); in the experiment on Klebsiella pneumoniae [10], 300 µg/mL (≈ 726 µM); in the experiment on Proteus vulgaris [11] it was 300 µg/mL (≈ 726 µM); in the experiment with Staphylococcus aureus [12], 300 µg/mL (≈ 726 µM); with Bacillus spizizenii [13] it was 300 µg/mL (≈ 726 µM); with Bacillus cereus [14], 270 µg/mL (≈ 653 µM). On Cytochrome P450 2A6, this compound displayed a Ki of 0.011 µM.

As to `O=Cc1cn(-c2nc(-c3cc4ccccc4oc3=O)cs2)nc1-c1ccccc1`, the concentration for half-maximal inhibition (IC50) (in experiment [1]; in the experiment with MCF7; in the experiment on HeLa) was over 100 µM throughout. Also, in the experiment with Staphylococcus aureus [2], the “growth inhibition (GI)” value is “inactive”. Besides, the MIC was determined as 135 µg/mL (≈ 338 µM) in the experiment on Escherichia coli [3]; 150 µg/mL (≈ 376 µM) with Klebsiella pneumoniae [4]; 133 µg/mL (≈ 333 µM) in the experiment with Proteus vulgaris [5]; 150 µg/mL (≈ 376 µM) against Staphylococcus aureus [6]; 132 µg/mL (≈ 330 µM) in the experiment with Bacillus spizizenii [7]; 145 µg/mL (≈ 363 µM) in the experiment on Bacillus cereus [8]. Further, the MBC in the experiment on Escherichia coli [9] was 270 µg/mL (≈ 676 µM); in the experiment on Klebsiella pneumoniae [10], 225 µg/mL (≈ 563 µM); with Proteus vulgaris [11], 200 µg/mL (≈ 501 µM); in the experiment on Staphylococcus aureus [12], 300 µg/mL (≈ 751 µM); in the experiment with Bacillus spizizenii [13] it was 260 µg/mL (≈ 651 µM); in the experiment on Bacillus cereus [14] it was 290 µg/mL (≈ 726 µM). On Cytochrome P450 2A6, this compound returned an inhibition constant (Ki) of 0.013 µM.

For `COc1cccc2cc(-c3csc(-n4cc(C=O)c(-c5ccc(C)cc5)n4)n3)c(=O)oc12`, the IC50 in experiment [1] turned out to be 31.4 µM; in the experiment on MCF7 it was 42.6 µM; in the experiment on HeLa, 28.2 µM. Also, in the experiment with Staphylococcus aureus [2], the “growth inhibition (GI)” value was “inactive”. Also, the minimal inhibitory concentration (MIC) stood at 133 µg/mL (≈ 299 µM) with Escherichia coli [3]; 150 µg/mL (≈ 338 µM) in the experiment with Klebsiella pneumoniae [4]; 142 µg/mL (≈ 320 µM) with Proteus vulgaris [5]; 150 µg/mL (≈ 338 µM) in the experiment with Staphylococcus aureus [6]; 150 µg/mL (≈ 338 µM) in the experiment with Bacillus spizizenii [7]; 136 µg/mL (≈ 307 µM) in the experiment with Bacillus cereus [8]. Also, the MBC in the experiment on Escherichia coli [9] amounted to 260 µg/mL (≈ 586 µM); in the experiment on Klebsiella pneumoniae [10] it was 300 µg/mL (≈ 676 µM); in the experiment on Proteus vulgaris [11], 285 µg/mL (≈ 643 µM); with Staphylococcus aureus [12] it was 300 µg/mL (≈ 676 µM); in the experiment on Bacillus spizizenii [13], 300 µg/mL (≈ 676 µM); in the experiment with Bacillus cereus [14], 275 µg/mL (≈ 620 µM). The compound further registered an inhibition constant Ki on Cytochrome P450 2A6 of 0.00193 µM.

As for `CC1(C)S[C@@H]2[C@H](NC(=O)[C@H](N)c3ccccc3)C(=O)N2[C@H]1C(=O)O` [AMPICILLIN], the minimal inhibitory concentration (MIC) was determined as 10 µg/mL (≈ 28.6 µM) in the experiment with Escherichia coli [3], 4 µg/mL (≈ 11.4 µM) against Staphylococcus aureus [6], 5 µg/mL (≈ 14.3 µM) against Bacillus spizizenii [7] and 4 µg/mL (≈ 11.4 µM) against Bacillus cereus [8]. In addition, the MBC was found to be 18 µg/mL (≈ 51.5 µM) with Escherichia coli [9], 6 µg/mL (≈ 17.2 µM) with Staphylococcus aureus [12], 10 µg/mL (≈ 28.6 µM) in the experiment with Bacillus spizizenii [13] and 8 µg/mL (≈ 22.9 µM) in the experiment with Bacillus cereus [14].

For orientation: IC50 means the concentration that gives 50% inhibition. Broadly, the MIC is the smallest concentration in the dilution series that meets the test's criterion for growth inhibition. In general, Ki refers to a measure of affinity in units of concentration, obtained from inhibition or displacement.
